# Data taken from ChEMBL document CHEMBL4834447, “A gemcitabine-based conjugate with enhanced antitumor efficacy by suppressing HIF-1α expression under hypoxia” (Bioorg Med Chem, 2021).
# Calls of active or inactive are those of the source. The calls are words filed in the database; no cut-off is given here.
# Legend:
# A2780 [1] = experiment: Induction of cell cycle arrest in human A2780 cells assessed as S phase at 0.5 uM incubated for 24 hrs by PI staining based flow cytometry analysis (reference value: 20.11 %)
# A2780 [2] = experiment: Induction of apoptosis in human A2780 cells assessed as late apoptotic cells at 0.5 uM incubated for 72 hrs by annexin-V-FITC and PI staining based flow cytometry analysis (reference value: 1.71 %); type: functional
# A2780 [3] = experiment: Induction of apoptosis in human A2780 cells assessed as late apoptotic cells at 0.5 uM incubated for 72 hrs in hypoxic condition by annexin-V-FITC and PI staining based flow cytometry analysis (reference value: 6.17 %); type: functional
# A2780 [4] = experiment: Induction of cell cycle arrest in human A2780 cells assessed as G1 phase at 0.5 uM incubated for 24 hrs in hypoxic condition by PI staining based flow cytometry analysis (reference value: 56.83 %)
# MCF7 [5] = experiment: Potency index, ratio of IC50 of GEM to IC50 of compound for cytotoxicity against human MCF7 cells assessed as reduction in cell viability incubated for 72 hrs by MTT assay; type: functional
# Outline: (§1)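 The fold value is the IC50 of gemcitabine divided by the compound's IC50. Both IC50s come from 72 h normoxic MTT assays (1.25–80 μmol/L, Bliss method, three independent runs).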
# [6] = Toxicity in BALB/c mouse xenografted with human A2780 cells assessed as effect on body weight at 125 mg/kg, iv administered for 28 days and measured on day 28; type: organism-based; details: in vivo, 672 h, time 28 day
# Outline: (§2)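 The A2780 subcutaneous xenograft was set up in female BALB/c nude mice. Weekly i.v. tail-vein dosing ran for 4 weeks, starting at 100–150 mm³ tumor size (5 mice/group), with DMF:Tween 80:5% dextrose (10:2:88) as the formulation and a 5% dextrose vehicle control. Body weight was recorded every three days over 28 days.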
# A2780 [7] = experiment: Induction of cell cycle arrest in human A2780 cells assessed as G2/M phase at 0.5 uM incubated for 24 hrs by PI staining based flow cytometry analysis (reference value: 4.66 %)
# [8] = Toxicity in BALB/c mouse xenografted with human A2780 cells assessed as effect on body weight at 271 mg/kg, iv administered for 28 days and measured on day 28; type: organism-based; details: in vivo, 672 h, time 28 day
# Outline: as §2
# A549 [9] = experiment: Potency index, ratio of IC50 of GEM to IC50 of compound for cytotoxicity against human A549 cells assessed as reduction in cell viability incubated for 72 hrs by MTT assay; type: functional
# Outline: as §1
# A2780 [10] = experiment: Antitumor activity against human A2780 cells xenografted in BALB/c mouse assessed as reduction in tumor growth at 125 mg/kg, iv administered for 28 days and measured on day 28 relative to control; type: functional; details: 672 h, time 28 day, read-out: TGI
# Outline: (§3)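 Female BALB/c nude mice, 5 weeks old, were implanted subcutaneously in the right armpit with 10⁷ A2780 cells in 0.1 mL PBS. At 100–150 mm³ (day 19) mice were randomized (5/group) and dosed by tail-vein injection once weekly for 4 weeks. GEM-5 was given in DMF:Tween 80:5% dextrose (10:2:88); vehicle controls received 5% dextrose. Volume was measured by caliper (V = AB²/2) every 3 days. Tumors were weighed after sacrifice, giving the tumor inhibitory rate.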
# L02 [11] = experiment: Cytotoxicity against human L02 cells assessed as reduction in cell viability incubated for 72 hrs by MTT assay; type: cell-based; details: L02, 72 h
# Outline: (§4)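 In the MTT assay, logarithmic-phase cells were seeded at about 5 × 10⁴ cells/mL and preincubated 12 h. Cells were then exposed for 72 h at 37 °C under normoxia (20% O₂, 5% CO₂) to seven final concentrations, 1.25–80 μmol/L, diluted from DMSO stock. MTT (5 mg/mL) was added for 4 h, formazan was dissolved in DMSO, and absorbance was read at 570/630 nm. IC50 was calculated by the Bliss method; values are mean ± SD of three independent runs in duplicate.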
# A2780 [12] = experiment: Cytotoxicity against human A2780 cells assessed as reduction in cell viability incubated for 72 hrs in hypoxic condition by MTT assay; type: functional, cell-based; details: A2780, 72 h
# Outline: (§5)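 For the hypoxic MTT assay, cells were seeded at about 5 × 10⁴ cells/mL and preincubated 12 h under hypoxia (1% O₂, 5% CO₂, 94% N₂). They were then treated for 72 h at 37 °C with final concentrations of 1.25–80 μmol/L. MTT was added for 4 h and absorbance read at 570/630 nm. IC50 was obtained by the Bliss method; tests were repeated three times.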
# MCF7 [13] = experiment: Cytotoxicity against human MCF7 cells assessed as reduction in cell viability incubated for 72 hrs by MTT assay; type: functional, cell-based; details: MCF7, 72 h
# Outline: as §4
# A2780 [14] = experiment: Induction of cell cycle arrest in human A2780 cells assessed as G1 phase at 0.5 uM incubated for 24 hrs by PI staining based flow cytometry analysis (reference value: 75.23 %)
# A2780 [15] = experiment: Induction of apoptosis in human A2780 cells assessed as necrotic cells at 0.5 uM incubated for 72 hrs in hypoxic condition by annexin-V-FITC and PI staining based flow cytometry analysis (reference value: 3.04 %); type: functional
# A2780 [16] = experiment: Induction of apoptosis in human A2780 cells assessed as necrotic cells at 0.5 uM incubated for 72 hrs by annexin-V-FITC and PI staining based flow cytometry analysis (reference value: 0.98 %); type: functional
# A2780 [17] = experiment: Antitumor activity against human A2780 cells xenografted in BALB/c mouse assessed as reduction in tumor growth at 271 mg/kg, iv administered for 28 days and measured on day 28 relative to control; type: functional; details: 672 h, time 28 day, read-out: TGI
# Outline: as §3
# A549 [18] = experiment: Cytotoxicity against human A549 cells assessed as reduction in cell viability incubated for 72 hrs by MTT assay; type: functional, cell-based; details: A549, 72 h
# Outline: as §4
# A2780 [19] = experiment: Cytotoxicity against human A2780 cells assessed as reduction in cell viability incubated for 72 hrs by MTT assay; type: functional, cell-based; details: A2780, 72 h
# Outline: as §4
# A549 [20] = experiment: Cytotoxicity against human A549 cells assessed as reduction in cell viability incubated for 72 hrs in hypoxic condition by MTT assay; type: functional, cell-based; details: A549, 72 h
# Outline: as §5
# A2780 [21] = experiment: Induction of apoptosis in human A2780 cells assessed as early apoptotic cells at 0.5 uM incubated for 72 hrs in hypoxic condition by annexin-V-FITC and PI staining based flow cytometry analysis (reference value: 9.74 %); type: functional
# A2780 [22] = experiment: Induction of apoptosis in human A2780 cells assessed as viable cells at 0.5 uM incubated for 72 hrs in hypoxic condition by annexin-V-FITC and PI staining based flow cytometry analysis (reference value: 81.05 %); type: functional; details: read-out: Activity
# A2780 [23] = experiment: Antitumor activity against human A2780 cells xenografted in BALB/c mouse assessed as reduction in tumor hypoxia at 271 mg/kg, iv administered for 28 days and measured on day 28 by DAPI staining based confocal microscopic analysis; type: functional, organism-based; details: time 28.0 day
# Outline: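 Tumor sections from the weekly i.v.-dosed A2780 xenograft mice were stained for hypoxia with the pimonidazole kit. This used FITC anti-pimonidazole antibody (1:100) plus HRP rabbit anti-FITC secondary (1:100), with DAPI for nuclei. Green hypoxic areas were imaged by confocal microscopy. Three independent experiments were run.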
# L02 [24] = experiment: Cytotoxicity against human L02 cells assessed as reduction in cell viability incubated for 72 hrs in hypoxic condition by MTT assay; type: cell-based; details: L02, 72 h
# A2780 [25] = experiment: Potency index, ratio of IC50 of GEM to IC50 of compound for cytotoxicity against human A2780 cells assessed as reduction in cell viability incubated for 72 hrs by MTT assay; type: functional
# Outline: as §1
# A2780 [26] = experiment: Upregulation of p53 in human A2780 cells at 0.1 to 1 uM incubated for 24 hrs in hypoxia condition by Western blot analysis; type: functional, cell-based; details: dose 0.1-1 µM
# Outline: (§6)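 A2780 cells were treated at the indicated concentrations for 24 h under hypoxia. They were lysed in Tris-Cl pH 6.8 buffer with SDS, glycerol, β-mercaptoethanol, PMSF and aprotinin, then centrifuged at 13000 rpm for 20 min at 4 °C. Proteins were resolved by SDS-PAGE and transferred to PVDF. Blots were probed for HIF-1α, p53 and GAPDH, with secondary antibody at 1:2000 for 1 h, and detected by chemiluminescence.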
# A2780 [27] = experiment: Induction of apoptosis in human A2780 cells assessed as early apoptotic cells at 0.5 uM incubated for 72 hrs by annexin-V-FITC and PI staining based flow cytometry analysis (reference value: 5.35 %); type: functional
# A2780 [28] = experiment: Downregulation of HIF-1alpha in human A2780 cells incubated for 24 hrs in hypoxia condition by Western blot analysis; type: functional, cell-based; details: dose 0.1-1 µM
# Outline: as §6
# A2780 [29] = experiment: Induction of cell cycle arrest in human A2780 cells assessed as G2/M phase at 0.5 uM incubated for 24 hrs in hypoxic condition by PI staining based flow cytometry analysis (reference value: 8.38 %)
# A2780 [30] = experiment: Antitumor activity against human A2780 cells xenografted in BALB/c mouse assessed as reduction in tumor volume at 125 mg/kg, iv administered for 28 days and measured on day 28 relative to control; type: functional; parameters: scale not given: the % may be the effect or the level left; details: time 28 day
# Outline: as §3
# A2780 [31] = experiment: Induction of cell cycle arrest in human A2780 cells assessed as S phase at 0.5 uM incubated for 24 hrs in hypoxic condition by PI staining based flow cytometry analysis (reference value: 34.79 %)
# A2780 [32] = experiment: Antitumor activity against human A2780 cells xenografted in BALB/c mouse assessed as reduction in tumor volume at 271 mg/kg, iv administered for 28 days and measured on day 28 relative to control; type: functional; parameters: scale not given: the % may be the effect or the level left; details: time 28 day
# Outline: as §3
# A2780 [33] = experiment: Induction of apoptosis in human A2780 cells assessed as viable cells at 0.5 uM incubated for 72 hrs by annexin-V-FITC and PI staining based flow cytometry analysis (reference value: 91.95 %); type: functional; details: read-out: Activity
# A2780 [34] = experiment: (§7) Downregulation of HIF-1alpha in human A2780 cells at 1 uM incubated for 24 hrs in hypoxia condition by Western blot analysis relative to control; type: functional
# Outline: as §6
# [35] = as §7; type: functional
# Outline: as §6
SMILES,Activity (A2780 [1]),Activity (A2780 [2]),Activity (A2780 [3]),Activity (A2780 [4]),Activity [6],Activity (A2780 [7]),inhibition in vivo at 125 mg/kg (A2780 [10]),IC50 (L02 [11]),IC50 (A2780 [12]),IC50 (MCF7 [13]),Activity (A2780 [14]),Activity (A2780 [15]),Activity (A2780 [16]),IC50 (A549 [18]),IC50 (A2780 [19]),IC50 (A549 [20]),Activity (A2780 [21]),viability at 0.5 µM (A2780 [22]),IC50 (L02 [24]),Activity (A2780 [26]),also measured
Nc1ccn([C@@H]2O[C@H](COC(=O)CCC(=O)OCc3ccc(-c4nn(Cc5ccccc5)c5ccccc45)o3)[C@@H](O)C2(F)F)c(=O)n1,63.02%,48.82%,32.41%,19.37%,Non-Toxic,19.24%,55.1%,4.43 µM,0.03 µM,2.6 µM,17.74%,1.13%,12.08%,0.37 µM,0.13 µM,3.03 µM,48.48%,18%,3.04 µM,Dose-Dependent Effect,Ratio IC50 (MCF7 [5]): 2.4; Activity [8]: Non-Toxic; Ratio IC50 (A549 [9]): 6.2; inhibition in vivo at 271 mg/kg (A2780 [17]): 64.6%; Activity (A2780 [23]): Active; Ratio IC50 (A2780 [25]): 9.6; Activity (A2780 [27]): 3.85%; Activity (A2780 [28]): Dose-Dependent Effect; Activity (A2780 [29]): 7.99%; Activity (A2780 [30]): 46.09%; Activity (A2780 [31]): 72.64%; Activity (A2780 [32]): 36.61%; viability at 0.5 µM (A2780 [33]): 35.2%
Cl.Nc1ccn([C@@H]2O[C@H](CO)[C@@H](O)C2(F)F)c(=O)n1 [GEMCITABINE HYDROCHLORIDE],51.54%,34.42%,19.51%,37.21%,Non-Toxic,5.95%,69.7%,11.9 µM,1.38 µM,6.35 µM,42.51%,2.44%,8.98%,2.31 µM,1.25 µM,14.7 µM,25%,53%,4.51 µM,Dose-Dependent Effect,Activity (A2780 [34]): inactive; Activity (A2780 [27]): 5.02%; Activity (A2780 [29]): 2.7%; Activity (A2780 [30]): 29.37%; Activity (A2780 [31]): 60.08%; viability at 0.5 µM (A2780 [33]): 51.6%
OCc1ccc(-c2nn(Cc3ccccc3)c3ccccc23)o1,,,,,,,,> 80 µM,20.4 µM,> 80 µM,,,,> 80 µM,> 80 µM,25.6 µM,,,26.6 µM,inactive,Activity [35]: 50%
